The results in this text go back to ChEMBL document CHEMBL1817606, “3-benzhydryl-4-piperidones as novel neurokinin-1 receptor antagonists and their efficient synthesis” (Bioorg Med Chem, 2011).

Each structure is given as a SMILES string. The source made the active and inactive calls. No cut-off for these calls is given here.

One assay concerns Cavia porcellus. Kind of assay: Inhibition of capsaicin-induced plasma extravasation in trachea of po dosed guinea pig. The assay is classed as functional, organism-based.
Conditions: not given
For orientation: inhibition means the relative decrease from the control value, in per cent. Regarding `COc1ccc(NS(C)(=O)=O)cc1CN1CCC(=O)C(C(c2ccccc2)c2ccccc2)C1` (racemic), the inhibition entry was “inactive”. Same read-out and setting: in the case of `COc1ccc(Br)cc1CN1CCC(=O)C(C(c2ccc(F)cc2)c2ccc(F)cc2)C1` (racemic) [listing 1 of 2 here] it was “inactive”; in that of `COc1ccc(C(C)C)cc1CN1CCC(=O)C(C(c2ccccc2)c2ccccc2)C1` (racemic), “inactive”; in that of `COc1ccc(OC(F)(F)F)cc1CN1CCC(=O)C(C(c2ccccc2)c2ccccc2)C1` (racemic), “inactive”.

The target in the next assay is T1, Substance-P receptor (Homo sapiens, UniProt P25103). Briefly: Displacement of [125I]BH-SP from human tachykinin NK1 receptor expressed in IM9 cells after 30 mins by scintillation counting. Format: cell-based, IM-9.
T1 sequence (P25103 whole entry): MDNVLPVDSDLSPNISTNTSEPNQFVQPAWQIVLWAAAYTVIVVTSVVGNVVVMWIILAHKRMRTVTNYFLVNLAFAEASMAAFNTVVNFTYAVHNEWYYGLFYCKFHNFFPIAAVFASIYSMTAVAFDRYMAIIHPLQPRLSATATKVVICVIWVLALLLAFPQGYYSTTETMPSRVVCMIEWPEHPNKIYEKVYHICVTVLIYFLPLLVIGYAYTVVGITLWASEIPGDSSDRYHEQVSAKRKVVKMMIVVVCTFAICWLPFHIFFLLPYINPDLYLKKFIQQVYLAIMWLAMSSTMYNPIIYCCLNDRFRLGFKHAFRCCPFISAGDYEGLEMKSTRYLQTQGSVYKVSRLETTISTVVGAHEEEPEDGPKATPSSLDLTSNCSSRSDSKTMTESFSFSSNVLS
Conditions: not given
The essentials: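 Membranes from IM-9 cells grown 3 days, homogenized in 50 mM Tris-HCl pH 7.4 with NaCl, KCl, EDTA and protease inhibitors, spun at 40,000g for 20 min, then resuspended in a Tris buffer with 0.02% BSA and 3 mM MnCl2. Nonspecific binding was defined with 2 × 10^-6 M SP. Bound ligand was collected on GF/C filters, washed three times and counted.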
Usually IC50 stands for the concentration at which inhibition is half-maximal. The molecule `N#Cc1ccccc1CN1CCC(=O)C(C(c2ccc(F)cc2)c2ccc(F)cc2)C1` (racemic) came in with an IC50 of 0.0061 µM. On the same count and under the same terms, in the case of `O=C1CCN(Cc2ccccc2F)CC1C(c1ccc(F)cc1)c1ccc(F)cc1` (racemic) it was 0.046 µM. Still for that read-out and setting: in the case of `O=C1CCN(Cc2ccccc2O)CC1C(c1ccc(F)cc1)c1ccc(F)cc1` (racemic) it was 0.28 µM.

Turning to `COc1ccc(CN2CCC(=O)C(C(c3ccc(F)cc3)c3ccc(F)cc3)C2)c(OC)c1` (racemic), the IC50 turned out to be 0.0095 µM. The same measure, in the same setting: in the case of `COc1ccc(NC(C)=O)cc1CN1CCC(=O)C(C(c2ccccc2)c2ccccc2)C1` (racemic) it was 0.015 µM; in that of `COc1ccccc1CN1CCC(=O)C(C(c2ccc(F)cc2)c2ccc(F)cc2)C1` (racemic), 0.0066 µM. On the same count and under the same terms, in the case of `COc1cccc(OC)c1CN1CCC(=O)C(C(c2ccc(F)cc2)c2ccc(F)cc2)C1` (racemic) it was 0.0023 µM; in that of `COc1ccc(CN2CCC(=O)C(C(c3ccc(F)cc3)c3ccc(F)cc3)C2)cc1` (racemic), 0.077 µM. Still for that read-out and setting: in the case of `O=C1CCN(Cc2cccc(C(F)(F)F)c2)CC1C(c1ccc(F)cc1)c1ccc(F)cc1` (racemic) it was 0.27 µM; in that of `COc1ccc(N)cc1CN1CCC(=O)C(C(c2ccccc2)c2ccccc2)C1` (racemic), 0.0059 µM.

As to `O=C1CCN(Cc2ccccc2[N+](=O)[O-])CC1C(c1ccc(F)cc1)c1ccc(F)cc1` (racemic), the IC50 stood at 0.018 µM. The molecule `O=C1CCN(Cc2ccccc2)CC1C(c1ccccc1)c1ccccc1` (racemic) came in with a half-inhibitory concentration (IC50) of 0.097 µM. With `COc1ccc([N+](=O)[O-])cc1CN1CCC(=O)C(C(c2ccccc2)c2ccccc2)C1` (racemic), the IC50 turned out to be 0.0026 µM.

The molecule `COc1ccc(OC)c(CN2CCC(=O)C(C(c3ccc(F)cc3)c3ccc(F)cc3)C2)c1` (racemic) gave a 50% inhibitory concentration (IC50) of 0.0031 µM. On the same count and under the same terms, in the case of `COc1ccc(F)cc1CN1CCC(=O)C(C(c2ccc(F)cc2)c2ccc(F)cc2)C1` (racemic) it was 0.004 µM; in that of `COc1ccc(Br)cc1CN1CCC(=O)C(C(c2ccc(F)cc2)c2ccc(F)cc2)C1` (racemic) [listing 2 of 2 here], 0.0011 µM; in that of `COc1cccc(CN2CCC(=O)C(C(c3ccc(F)cc3)c3ccc(F)cc3)C2)c1` (racemic), 0.031 µM. The same measure, in the same setting: in the case of `O=C1CCN(Cc2ccccc2C(F)(F)F)CC1C(c1ccc(F)cc1)c1ccc(F)cc1` (racemic) it was 0.0049 µM; in that of `COc1ccc(OC(F)(F)F)cc1CN1CCC(=O)C(C(c2ccc(F)cc2)c2ccc(F)cc2)C1` (racemic), 0.00081 µM; in that of `O=C1CCN(Cc2ccccc2-c2ccccc2)CC1C(c1ccc(F)cc1)c1ccc(F)cc1` (racemic), 0.014 µM.

The molecule `COc1cccc(CN2CCC(=O)C(C(c3ccc(F)cc3)c3ccc(F)cc3)C2)c1OC` (racemic) had an IC50 of 0.055 µM. Regarding `COc1ccc(Br)cc1CN1CCC(=O)C(C(c2ccc(F)cc2)c2ccc(F)cc2)C1` (single isomer, unassigned; (+)), the IC50 is 0.0015 µM. Still for that read-out and setting: in the case of `O=C1CCN(Cc2ccc(C(F)(F)F)cc2)CC1C(c1ccc(F)cc1)c1ccc(F)cc1` (racemic) it was 0.22 µM.

Consider `O=C1CCN(Cc2ccccc2)CC1C(c1ccc(F)cc1)c1ccc(F)cc1` (racemic), for which the IC50 was found to be 0.097 µM. Same read-out and setting: in the case of `O=C1CCN(Cc2ccccc2)CC1C(c1ccc(Cl)cc1)c1ccc(Cl)cc1` (racemic) it was 0.097 µM.

Another assay deals with T1, Substance-P receptor. Briefly: Displacement of [125I]BH-SP from human tachykinin NK1 receptor expressed in IM9 cells at 10^-7 M after 30 mins by scintillation counting. Conditions: IM-9. The assay is classed as cell-based. Background: Loss of bound radioactivity is the signal in a displacement assay; it reports binding, not function.
`O=C1CN(Cc2ccccc2)CCC1C(c1ccccc1)c1ccccc1` (racemic): the inhibition amounted to 9.7%. With `O=C1CCNCC1C(c1ccccc1)c1ccccc1` (racemic), the inhibition was 17.6%. As for `O=C1CCN(Cc2ccccc2)CC1C(c1ccccc1)c1ccccc1` (racemic), the inhibition stood at 81.7%. For `O=C1CCN(Cc2ccccc2)CC1C1c2ccccc2Oc2ccccc21` (racemic), the inhibition was 29.8%. On to `O=C1CCN(Cc2ccccc2)CC1=C(c1ccccc1)c1ccccc1`, for which the inhibition was -2%. On the same count and under the same terms, in the case of `O=C1CN(Cc2ccccc2)CC1C(c1ccccc1)c1ccccc1` (racemic) it was -0.6%; in that of `O=C1CCN(Cc2cc(C(F)(F)F)cc(C(F)(F)F)c2)CC1C(c1ccc(F)cc1)c1ccc(F)cc1` (racemic), 32.9%.

`O=C1CCN(CCc2ccccc2)CC1C(c1ccccc1)c1ccccc1` (racemic): the inhibition came to 54.3%. Still for that read-out and setting: in the case of `O=C1CCN(Cc2ccccc2)CC1C1c2ccccc2C=Cc2ccccc21` (racemic) it was 31.1%; in that of `O=C1CCN(Cc2ccccc2)CC1C(c1ccc(F)cc1)c1ccc(F)cc1` (racemic), 81.7%; in that of `O=C1CCN(Cc2ccccc2)CC1C(c1ccc(Cl)cc1)c1ccc(Cl)cc1` (racemic), 81.7%.

The test system of a further assay is Cavia porcellus. Kind of assay: Inhibition of capsaicin-induced plasma extravasation in trachea of iv dosed guinea pig. Format: functional, organism-based.
Conditions: not given
As for `COc1ccc(NS(C)(=O)=O)cc1CN1CCC(=O)C(C(c2ccccc2)c2ccccc2)C1` (racemic), the inhibition entry was “inactive”. The same measure, in the same setting: in the case of `COc1ccc(Br)cc1CN1CCC(=O)C(C(c2ccc(F)cc2)c2ccc(F)cc2)C1` (racemic) [listing 1 of 2 here] it was “inactive”; in that of `COc1ccc(C(C)C)cc1CN1CCC(=O)C(C(c2ccccc2)c2ccccc2)C1` (racemic), “inactive”.

On to `COc1ccc(OC(F)(F)F)cc1CN1CCC(=O)C(C(c2ccccc2)c2ccccc2)C1` (racemic), for which the inhibition result was “inactive”.
